PAFAH2 inh = inhibitors of human PAFAH2. inhibition, % at 3.39 µM. hit rate 0.99% among 340,000. recombinant PAFAH2, FP-rhodamine activity probe, fluorescence polarization. Q99487;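 active = inhibition above the mean over all tested compounds plus 3 SD, cut at about 30% in these data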;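 also: inhibitors block probe labeling of enzyme so polarization drops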
UCH37 DUB inh = blocks the human deubiquitinase UCH37; Q9Y5K5; inhibition, % (no concentration beside the values); hit rate 0.33% among 330,000; purified proteasome/UCH37, Ub-AMC cleavage fluorescence; AID 588478;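 active = mean inhibition over replicate wells above about 20%, limit read from the data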
Target sequence (Q9Y5K5 whole entry, looked up): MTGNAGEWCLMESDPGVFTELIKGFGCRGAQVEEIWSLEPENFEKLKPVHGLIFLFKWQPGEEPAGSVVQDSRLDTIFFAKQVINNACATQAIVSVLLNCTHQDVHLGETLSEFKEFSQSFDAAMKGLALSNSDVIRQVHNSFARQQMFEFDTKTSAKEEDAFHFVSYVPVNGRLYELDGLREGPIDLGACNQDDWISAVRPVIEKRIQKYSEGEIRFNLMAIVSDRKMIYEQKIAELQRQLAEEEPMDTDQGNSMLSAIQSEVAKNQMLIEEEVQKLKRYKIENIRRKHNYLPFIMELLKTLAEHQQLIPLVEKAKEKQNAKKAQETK
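Test system – human UCH37 enzyme supplied as purified proteasome complex · Incubation – 30 min preincubation with enzyme, 25 min cleavage at room temperature · Detection – AMC fluorescence from Ub-AMC cleavage, excitation 355 nm, emission 460 nm · Benchmarks – no-proteasome wells (full inhibition) and compound-free wells (no inhibition)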
PAFAH1B2 inh = PAFAH1B2 (human) inhibition; P68402; recombinant PAFAH1B2, FP-rhodamine activity probe, fluorescence polarization; inhibition, % at 3.39 µM; hit rate 1.2% among 340,000; AID 492953;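 active = inhibition above the mean of all tested compounds plus 3 SD, cut at about 24% in these data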
Target sequence (P68402 whole entry, looked up): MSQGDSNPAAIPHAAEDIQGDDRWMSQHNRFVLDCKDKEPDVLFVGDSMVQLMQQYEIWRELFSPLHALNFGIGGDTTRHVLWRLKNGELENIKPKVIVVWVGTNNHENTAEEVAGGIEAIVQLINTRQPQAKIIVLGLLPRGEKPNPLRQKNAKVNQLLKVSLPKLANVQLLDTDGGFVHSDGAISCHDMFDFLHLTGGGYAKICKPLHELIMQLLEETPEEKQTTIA
pPAFAH inh = inhibitors of human plasma PAF acetylhydrolase (pPAFAH); inhibition, % at 3.39 µM; Q13093; hit rate 1.5% among 330,000; recombinant pPAFAH, FP-rhodamine probe fluorescence polarization;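 active = inhibition above the mean inhibition across the screen plus 3 SD, cut at about 25% in these data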;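 also: inhibitors block binding of the rhodamine activity-based probe so polarization drops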
GRIN3A LBD mod = NR3A (human) ligand-binding domain modulation; NR3A LBD differential scanning fluorimetry, Tm shift; 0% = protein alone, 100% = glycine-bound protein; Tm shift relative to glycine control, % at 25 µM; hit rate 2.5% among 340,000;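 active = melting temperature shift of at least 10% of the positive control shift, at one fixed dose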
PAFAH1B3 inh = inhibitors of human PAFAH1B3; inhibition, % at 3.39 µM; hit rate 0.28% among 340,000; recombinant PAFAH1B3, FP-rhodamine probe, fluorescence polarization;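 active = inhibition above the screen-wide average of all tested compounds plus 3 SD, cut at about 25% in these data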
Each line names hits and unclear results; the compound was inactive in the other large screens. The list is not random: actives were taken first. Their share in the collection is about 4.8%.

Cc1ccccc1NS(=O)(=O)c1ccc(OCC(=O)N2CCCC2)cc1	none
CCCCCCSc1ccc(-c2nc3ccc(C)cn3c2NCc2ccccc2)cc1OC	pPAFAH inh 26
O=C(CON=Cc1ccccc1OC(F)F)N1CCc2ccccc21	none (no result: PAFAH2 inh, PAFAH1B2 inh, pPAFAH inh, GRIN3A LBD mod, PAFAH1B3 inh)
COc1cc(C=NN2C(=O)CSC2=S)ccc1O	none (no result: PAFAH2 inh, PAFAH1B2 inh, pPAFAH inh, GRIN3A LBD mod, PAFAH1B3 inh)
CCCCC[C@@H]1C=C(C(=O)O)[C@H](c2cccc(C)c2)N1S(=O)(=O)c1ccc(C)cc1	none
Cc1ccc(NC(=O)CCCN2C(=O)/C(=C/C=C/c3ccccc3)SC2=S)cc1	none
O=C(NCc1cccnc1)c1ccc(S(=O)(=O)Nc2ccccc2)cc1	none
C=CCOc1c(Br)cc(C=NO)cc1OCC	none (no result: PAFAH2 inh, PAFAH1B2 inh, pPAFAH inh, GRIN3A LBD mod, PAFAH1B3 inh)
CCn1nc(C)c(Br)c1-c1nc(CS(=O)(=O)c2ccc(F)cc2)no1	none
CCC(C)NS(=O)(=O)c1ccc(OCC(=O)NCc2cccnc2)cc1 (stereo not given)	none
O=C(Nc1ccc2ccccc2c1)c1ccc(Br)o1	none (no result: pPAFAH inh)
O=C(O)COc1ccc2c(c1)CCCC2	none
CNC(=O)COC(=O)c1ccc(NC(=O)CC#N)cc1	none
C=CCn1cc(C=NNC(=O)COc2cccc3cccnc23)c2ccccc21	none (no result: PAFAH2 inh, PAFAH1B2 inh, pPAFAH inh, GRIN3A LBD mod, PAFAH1B3 inh)
O=C(OCC(=O)N1CCC(c2ccccc2)=N1)c1ccc([N+](=O)[O-])s1	pPAFAH inh 25
COC1=C/C(=C/c2c(N)n3nc(CC(=O)N4CCCC4)sc3nc2=O)C=CC1=O	none
O=C(Nc1ccc(NC(=S)NC(=O)c2cccs2)cc1)c1ccccc1	GRIN3A LBD mod 26.0
O=C(Nc1cc(C(F)(F)F)ccc1Cl)C(NCc1ccccc1)c1ccccc1 (stereo not given)	GRIN3A LBD mod 18.1
Nc1c(Cl)ncnc1NN=Cc1ccncc1	none (no result: PAFAH2 inh, PAFAH1B2 inh, pPAFAH inh, GRIN3A LBD mod, PAFAH1B3 inh)
O=C1/C(=C/c2cccnc2)SC(=S)N1NS(=O)(=O)c1ccccc1	none
COc1ccc(CNC(=S)Nc2ccccc2)cc1Cl	none
COc1cc(C=NNC(=O)c2sc(N)c(C#N)c2C)ccc1O	none (no result: PAFAH2 inh, PAFAH1B2 inh, pPAFAH inh, GRIN3A LBD mod, PAFAH1B3 inh)
Cc1ccc(NS(=O)(=O)c2ccc(C(=O)NCc3ccncc3)cc2)cc1	pPAFAH inh 26
Cc1ccc(C(=O)NCc2cccnc2)cc1S(=O)(=O)Nc1ccccc1	pPAFAH inh 27
O=C(COc1ccccc1)NN=Cc1cc2c(cc1[N+](=O)[O-])OCO2	none (no result: PAFAH2 inh, PAFAH1B2 inh, pPAFAH inh, GRIN3A LBD mod, PAFAH1B3 inh)
Cc1c(C=O)c(Cl)n(C)c(=O)c1C#N	UCH37 DUB inh 21.3
O=C(NN=Cc1c(O)ccc2ccccc12)Nc1ccccc1	none (no result: PAFAH2 inh, PAFAH1B2 inh, pPAFAH inh, GRIN3A LBD mod, PAFAH1B3 inh)
NS(=O)(=O)c1cccc(NC(=O)COC(=O)CSCc2ccccc2)c1	pPAFAH inh 28
Cc1noc(C)c1-c1nc(CS(=O)(=O)c2ccc(Cl)cc2)no1	PAFAH1B2 inh 29.7
Oc1ccc(Cl)cc1Sc1cc(Cl)ccc1O	GRIN3A LBD mod 24.6 (no result: UCH37 DUB inh, pPAFAH inh)
O=C(CSc1nc(=O)[nH]c2c1CCCC2)Nc1cc(C(F)(F)F)cc(C(F)(F)F)c1	GRIN3A LBD mod 10
O=C(Cn1c(C(F)(F)F)nc2ccccc21)N=Nc1c(O)[nH]c2ccc(Br)cc12	GRIN3A LBD mod 10.3
CCCCOc1ccc2ccccc2c1C=O	GRIN3A LBD mod 10.2
CC(C)OC(=O)CSc1nc(-c2ccc(F)cc2)nc2ccc(F)cc12	none
CCNc1cc2n(c(=O)n1)CCc1cc(OC)c(OC)cc1-2	none
Cc1ccsc1C=NNC(=O)CC(=O)NCc1ccccc1	none (no result: PAFAH2 inh, PAFAH1B2 inh, pPAFAH inh, GRIN3A LBD mod, PAFAH1B3 inh)
COC(=O)C1Cc2c([nH]c3ccccc23)CN1 (stereo not given)	none
CCN(CC)c1ccc(C=c2sc3nnc(-c4ccccc4C)n3c2=O)cc1	none (no result: PAFAH2 inh, PAFAH1B2 inh, pPAFAH inh, GRIN3A LBD mod, PAFAH1B3 inh)
O=C(Nc1ccc(N2CCOCC2)c(S(=O)(=O)Nc2ccccc2Cl)c1)c1ccccc1	none
CC1(c2nnc(-c3cccc(Cl)c3)o2)CC(c2ccccc2F)=NO1 (stereo not given)	GRIN3A LBD mod 13

Screens from PubChem.
